This note sets out measurements from the EternaBench riboswitch data.

The test system of the data set is MS2 coat protein. The data set can be described thus: apparent Kd, MS2 coat protein; higher = weaker binding; RNA-MaP array; FMN 200 µM where present. The gist of the method: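 The apparent Kd comes from binding curves fitted cluster by cluster, filtered, and summarised as a median. Those curves followed SNAP-549-labelled MS2 coat protein from 0.7 or 1.5 nM, doubling to 3 µM, on Illumina sequencing-chip clusters where stalled E. coli RNA polymerase had transcribed the designs, without and then with constant ligand. The buffer was 100 mM Tris-HCl pH 7.5, 80 mM KCl, 4 mM MgCl2, BSA, DTT, yeast tRNA and Tween-20, and green signal was normalised to red-channel RNA signal and control-cluster median Fmax.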

Where [1] appears, read: designed as: OFF switch for flavin mononucleotide, no ligand.
Setting [2] is: ligand present: flavin mononucleotide, designed as: OFF switch for flavin mononucleotide.
Where [3] appears, read: designed as: ON switch for flavin mononucleotide, no ligand.
[4] abbreviates: ligand present: flavin mononucleotide, designed as: ON switch for flavin mononucleotide.

One may read the apparent Kd as a dissociation constant that holds for the conditions of the assay. For “CGGUACUUAGGAUAUACAUGAGGAUCACCCAUGUAGAAAUGGUGGGUGCCGUCCUGUGGUAGAAGGAAGAAUCG”, the “apparent Kd” value is, setting by setting: under setting [1], 28.5 nM; under setting [2], 50.2 nM.
As for “UGUUAUUAGACAGGAUAUUGAAUGUUAAGUAUUAACAUGAGGAUCACCCAUGUAUUUCAUUCGUACAAGAAGGGUCAUGUUCCU”, the “apparent Kd” value came to 166 nM under setting [3] and 202 nM under setting [4].
As to “CCUGUCAGAGGAUAUGCAUCAGGGCUAUCCUCUAUCGCAGAACAUGAGGAUCACCCAUGUAGAAGGCUGUCAAA”, the “apparent Kd” value reads like this: under setting [1], 29.9 nM; under setting [2], 23.6 nM.
On to “CGAUAUAUGAAGGGCGAACGCGCACAUGAGGAUCACCCAUGUAGAAGGCGAUCCGCAACGCGGAUCGAGGAUAUAUAGUAUACA”, for which the “apparent Kd” value by setting is: under setting [1], 37 nM; under setting [2], 33.8 nM.
In the case of “GCAGUAAAUAAAUGCACAUGAGGAUCACCCAUGUGGGAGGCACAGGAUAUCGUAUCAUAGUAGUACGAGAAGGGUGAUAAUCUC”, the “apparent Kd” value came out at 370 nM under setting [3] and 64.2 nM under setting [4].
For the sequence “CCGCAGUUAGGAUAUACAUGAGGAUCACCCAUGUGUCCAUCUGUAAUAAGACAGGAUAGUAGAAGGAACUGGCG”, the “apparent Kd” value is 14.8 nM under setting [1] and 25.9 nM under setting [2].
As to “UUUGGGUGGCUGGAGGAUAUUCUAGUGGUUACAUGAGGAUCACCCAUGUGUCGCGCGGUUCGCGAGGAGAAGGCUGGCGGCCGUU”, the “apparent Kd” value under setting [3] was found to be 166 nM and the “apparent Kd” value under setting [4] was determined as 46.2 nM.
As to “AAGAAGACAGGAUAUACAUGAAAGAAAGAAAAGAAAAGAAAACAUGAGGAUCACCCAUGUAGAAGGGUCAAGAA”, the “apparent Kd” value by setting is: under setting [1], 46.5 nM; under setting [2], 59.2 nM.
In the case of “UUUUUGAAGCUUCGUCAAUACAGUUAGGAUAUGAGAGACAUGAGGAUCACCCAUGUGCAUGUUGAUUAGAAGGAACAACUAUCU”, the “apparent Kd” value reads like this: under setting [1], 14.2 nM; under setting [2], 12.7 nM.
“AAAAAACAUGAGGAUCACCCAUGUAAAAAAAUGGGAGGAUAUACAAAAACAAAAAAAAAAGUAGAAGGCCUGAAAA”: the “apparent Kd” value is 387 nM under setting [3] and 63.8 nM under setting [4].
In the case of “CGGCACGCAGGAUAUGCCUUUGAGUACAUGAGGAUCACCCAUGUCUUCACCCUCAUUAGGGCAGAAGGGCGAUAUC”, the “apparent Kd” value under setting [1] came out at 24.4 nM and the “apparent Kd” value under setting [2] turned out to be 32.2 nM.
In the case of “GUAGCAUACCGAGGAUAUUCAUACAGGAAACUGACAUGAGGAUCACCCAUGUGGCGAAAGCCUUGGGAGAAGGCGGAAUGCUAC”, the “apparent Kd” value stood at 637 nM under setting [3] and 28.4 nM under setting [4].
“AGCUGGAGAGGAUAUACGUAGGAAAAAAAAGUCUGAUCACUACAUGAGGAUCACCCAUGUAGAAGGCUCUGGCA”: the “apparent Kd” value reads like this: under setting [1], 21.2 nM; under setting [2], 62.2 nM.
For “ACAUUCACUCGACUGGUUCUUAACAUGAGGAUCACCCAUGUAGAGGAUAUAGGAAUUCUGGGUUCCUAGAAGGCUACGUGAGUG”, in that order: 15.9 nM and 76.7 nM.
Regarding “AGUGUCAUCGAGAAGGCCUCAACAUGAGGAUCACCCAUGUUGCAAAAUGGGAGGAUAUCGCAAAAACAGCUACGUUUCGUAGCA”, the “apparent Kd” value by setting is: under setting [3], 45.4 nM; under setting [4], 7.43 nM.
In the case of “GGCUGGUGAGCAGGAUAUGGUCGUGCCUUUGUUCGUGGUCCCACAUGAGGAUCACCCAUGUUCGACCAGAAGGGCUGACUUGAG”, the “apparent Kd” value was determined as 31 nM under setting [1] and 18.9 nM under setting [2].
As to “GUGAGUGAUAGAGGAUAUAUAGAGAGAGAGAGAAUAGAAGGCUAAACAUACAUGAACAUGAGGAUCACCCAUGUCACCCAUGUU”, the “apparent Kd” value is, setting by setting: under setting [3], 37.6 nM; under setting [4], 42.2 nM.
Turning to “UGUGUUAUCGGAGGAUAUCGAUAUCAAACAUGAGGAUCACCCAUGUUGAGGAUCACACAUGUCCACGAGAAGGCCGACGUAGUG”, the “apparent Kd” value by setting is: under setting [3], 7.12 nM; under setting [4], 7.23 nM.
Turning to “UUAUCUAUGUAAGGAUAUCGAUGAUAUACGCAUCCGACAUGAGGAUCACCCAUGUUAUAUUUUGUCGAGAAGGUACAUUGUCGG”, the “apparent Kd” value runs as follows: under setting [3], 46.8 nM; under setting [4], 50.3 nM.
On to “GCUGCGUACGUAGGAUAUACAUGAGGAUCACCCAUGUAACUCGGACUCUAAGCGGGUGCGCGCAUGUAGAAGGACGGGCGAGCC”, for which the “apparent Kd” value amounted to 33.3 nM under setting [1] and 57.2 nM under setting [2].
